Changes are numbered by the printed parent chain.
Columns and labels:
rP2X7-R125A = target: T1, rP2X7-R125A (Rattus norvegicus, UniProt Q64663, R125A); test: TEVC deactivation time; type: cell-based; settings: after 100 μM ATP or 10 μM BzATP
T1 sequence (Q64663 1-595 R125A): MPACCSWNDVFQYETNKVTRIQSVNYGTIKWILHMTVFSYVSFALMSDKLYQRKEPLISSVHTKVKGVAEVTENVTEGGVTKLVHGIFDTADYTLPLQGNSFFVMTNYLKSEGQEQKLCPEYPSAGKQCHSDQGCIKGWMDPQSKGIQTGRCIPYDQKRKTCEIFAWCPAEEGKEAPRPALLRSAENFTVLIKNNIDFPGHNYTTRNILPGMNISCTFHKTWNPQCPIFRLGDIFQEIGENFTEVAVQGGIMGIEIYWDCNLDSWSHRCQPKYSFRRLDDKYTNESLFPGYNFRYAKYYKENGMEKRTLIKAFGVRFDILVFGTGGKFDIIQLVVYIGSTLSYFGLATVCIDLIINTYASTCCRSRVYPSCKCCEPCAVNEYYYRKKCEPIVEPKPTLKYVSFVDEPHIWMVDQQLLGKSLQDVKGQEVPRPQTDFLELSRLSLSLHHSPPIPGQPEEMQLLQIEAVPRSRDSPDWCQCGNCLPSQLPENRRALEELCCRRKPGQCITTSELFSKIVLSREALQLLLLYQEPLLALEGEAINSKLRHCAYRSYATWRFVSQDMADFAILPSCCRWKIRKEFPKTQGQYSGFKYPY
Summary of the method: (§1)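 Xenopus oocytes injected with 50 nL of 10 ng/µL mutant rP2X7 mRNA, expressed ~20 h, clamped in pH 7.4 HEPES buffer with 0.1 mM flufenamic acid and EDTA. Currents were evoked by 100 µM ATP or 10 µM BzATP. τ is the time for current to return to 63% of baseline after agonist removal, from a one- or two-phase decay fit. Done in triplicate over first to third applications per oocyte; mean ± SD.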

rP2X7-R125A/Q143A = target: T2, rP2X7-R125A/Q143A (Rattus norvegicus, UniProt Q64663, Q143A/R125A); test: TEVC deactivation time; type: cell-based; settings: after 100 μM ATP or 10 μM BzATP
T2 sequence (Q64663 1-595 R125A/Q143A): T1 sequence (Q64663 1-595 R125A) with Q143A
Summary of the method: as §1

biotinylated rP2X7 = target: T3, biotinylated rP2X7 (Rattus norvegicus, UniProt Q64663); test: Bio-layer interferometry; type: binding; settings: for rate constant for association (ka) / rate constant for dissociation (kd): 30 °C, PBS pH 7.4, 0.5 mM DDM, 1:1 Langmuir global fit, mean ± SD of three
T3 sequence (Q64663 1-595): T1 sequence (Q64663 1-595 R125A) with A125R
Summary of the method: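 Full-length rat P2X7 expressed in HEK293 GnTI cells by BacMam, purified in DDM/CHS (TALON, SEC), then biotinylated with NHS-PEG12-biotin at pH 8.0, 23 °C, 60 min. Loaded at 50 µg/ml onto streptavidin tips, blocked with biocytin. Threefold agonist dilutions (ATP 30–0.12 µM; BzATP 3.3–0.014 µM): 90 s association, 300 s (ATP) or 800 s (BzATP) dissociation. Double reference subtraction used biocytin sensors and zero analyte. KD = kd/ka.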

| Compound | deactivation lifetime τ (rP2X7-R125A) [s] | deactivation lifetime τ (rP2X7-R125A/Q143A) [s] | rate constant for association (ka) (biotinylated rP2X7; BLI) | rate constant for dissociation (kd) (biotinylated rP2X7; BLI) | affinity for rP2X7 lower than that of human P2X3 (biotinylated rP2X7; KD rP2X7 vs human P2X3) | affinity for rP2X7 lower than that of zebra fish P2X4 (biotinylated rP2X7; KD rP2X7 vs zebra fish P2X4) [fold] | higher binding affinity (KD) than ATP (biotinylated rP2X7; BLI, rP2X7) |
| --- | --- | --- | --- | --- | --- | --- | --- |
| Nc1ncnc2c1ncn2[C@@H]1O[C@H](COP(=O)(O)OP(=O)(O)OP(=O)(O)O)[C@@H](O)[C@H]1O [ATP] | 3.5 ± 0.6 | 1.8 ± 0.1 | 9.4 ± 2.4 x10^4 M^−1s^−1 | 5.1 ± 2.5 x10^−2 s^−1 | approximately 190 fold | ~46 | – |
| BzATP | 18 ± 3.7 | 2.5 ± 1.1 | 3.7 ± 1.0 x10^5 M^−1s^−1 | 2.6 ± 1.0 x10^−3 s^−1 | – | – | ~ 70 fold |

From publication PMC11303814 (Nature Communications, 2024)
